Results: ChEMBL document CHEMBL1156792, “Application of the dipeptidyl peptidase IV (DPPIV/CD26) based prodrug approach to different amine-containing drugs” (J Med Chem, 2010)

Legend:
[1] = substrate: CC(C)[C@H](N)C(=O)N1CCC[C@H]1C(=O)N[C@H](C(=O)N1CCC[C@H]1C(=O)Nc1ncnc2c1ncn2[C@@H]1O[C@H](CO)[C@@H](O)[C@@H]1O)C(C)C; experiment: (§1) Activity of human recombinant CD26 assessed as hydrolysis
Outline: (§2)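 Human recombinant CD26 (Sf9-expressed) was incubated with prodrug at several levels (2–50 μM, or 50–1000 μM for the AspPro conjugate). Hydrolysis was quantified by RP-8 HPLC at 15, 30 and 45 min. Km and Vmax were calculated at each time point and averaged over the three, with at least two to three independent experiments.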

[2] = substrate: CC(C)[C@H](N)C(=O)N1CCC[C@H]1C(=O)Nc1ccc2ncccc2c1; experiment: as §1; outline: as §2
[3] = substrate: COc1cccc2c1C(=O)c1c(O)c3c(c(O)c1C2=O)C[C@@](O)(C(=O)CO)C[C@@H]3O[C@H]1C[C@H](NC(=O)[C@@H]2CCCN2C(=O)[C@@H](N)C(C)C)[C@H](O)[C@H](C)O1; experiment: as §1; outline: as §2
[4] = substrate: N[C@@H](CC(=O)O)C(=O)N1CCC[C@H]1C(=O)Nc1ccc2ncccc2c1; experiment: as §1; outline: as §2

B1: Dipeptidyl peptidase 4 (Homo sapiens), P27487 (protein)
chain: MKTPWKVLLGLLGAAALVTIITVPVVLLNKGTDDATADSRKTYTLTDYLKNTYRLKLYSLRWISDHEYLYKQENNILVFNAEYGNSSVFLENSTFDEFGHSINDYSISPDGQFILLEYNYVKQWRHSYTASYDIYDLNKRQLITEERIPNNTQWVTWSPVGHKLAYVWNNDIYVKIEPNLPSYRITWTGKEDIIYNGITDWVYEEEVFSAYSALWWSPNGTFLAYAQFNDTEVPLIEYSFYSDESLQYPKTVRVPYPKAGAVNPTVKFFVVNTDSLSSVTNATSIQITAPASMLIGDHYLCDVTWATQERISLQWLRRIQNYSVMDICDYDESSGRWNCLVARQHIEMSTTGWVGRFRPSEPHFTLDGNSFYKIISNEEGYRHICYFQIDKKDCTFITKGTWEVIGIEALTSDYLYYISNEYKGMPGGRNLYKIQLSDYTKVTCLSCELNPERCQYYSVSFSKEAKYYQLRCSGPGLPLYTLHSSVNDKGLRVLEDNSALDKMLQNVQMPSKKLDFIILNETKFWYQMILPPHFDKSKKYPLLLDVYAGPCSQKADTVFRLNWATYLASTENIIVASFDGRGSGYQGDKIMHAINRRLGTFEVEDQIEAARQFSKMGFVDNKRIAIWGWSYGGYVTSMVLGSGSGVFKCGIAVAPVSRWEYYDSVYTERYMGLPTPEDNLDHYRNSTVMSRAENFKQVEYLLIHGTADDNVHFQQSAQISKALVDVGVDFQAMWYTDEDHGIASSTAHQHIYTHMSHFIKQCFSLP
In the case of B1, the Km [1] is reported as 56 µM, the Vmax (nmol/hr/microg) [1] is reported as 10 and the Km [2] is reported as 25 µM. It also gave a Vmax (nmol/hr/microg) [2] of 32, a Km [3] of 15 µM and a Vmax (nmol/hr/microg) [3] of 30. The Km [4] was 524 µM and the Vmax (nmol/hr/microg) [4] was 70.
